High-throughput results deposited in PubChem by several laboratories.
The entries come from a sample that favours hits as a whole.
UPR CHOP act: activators of apoptotic CHOP UPR arm, primary screen, cell-based, CHO-CHOP luciferase reporter, luminescence, uHTS. 0.34% of 330,000 active. AID 449763, 2010. activation, % at 10 µM. UPR activation; percent of tunicamycin response over DMSO baseline;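 active = at 10 µM dose, activation of 40% or more, normalized to positive control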
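System: CHO-CHOP luciferase reporter cell line | Buffer or medium: F12 medium containing 10% fetal bovine serum | Doses: One dose, 10 µM in 0.5% DMSO | Times: 6 h compound exposure at 37 °C after overnight seeding | Signal: Luciferase luminescence | Read-out: % activation vs tunicamycin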
Jurkat NFkB inh: inhibitors of induced NF-kB luciferase reporter, primary screen, TCR NF-kB activation inhibitor project, cell-based, luminescence, uHTS. 0.53% of 330,000 active. inhibition, % at 4 µM. Jurkat, PMA/ionomycin-induced NF-kB luciferase reporter; in the data active = inhibition above about 50%
UPR XBP1 act: activators of adaptive XBP1 UPR arm, primary screen, cell-based, CHO-XBP1 luciferase reporter, luminescence, uHTS; IRE1-XBP1 UPR activation; percent of tunicamycin response, DMSO as zero; activation, % at 20 µM; 0.33% of 330,000 active;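 active = versus positive control, 20 µM dose yields 30% or more activation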
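Material: IRE1-XBP1 luciferase reporter CHO line / Quantity: one thousand reporter cells per well / Buffer or medium: F12 with 10% serum / Compound: 20 µM single concentration, DMSO 1% / Times: 6 h treatment, 37 °C / Detection: Steady-Glo luciferase glow luminescence, 10 min after reagent addition / Benchmarks: tunicamycin high, DMSO low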
CHOP inh: inhibitors of CHOP promoter induction, primary screen, cell-based, unfolded protein response, luciferase reporter; AID 2732, 2010; 3.8% of 220,000 active; CHO-K1 CHOP-promoter luciferase, tunicamycin-induced, 15-18 h; inhibition, % at 10 µM;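 active = compounds that reduced the stress-induced luciferase reporter signal by more than about 70% of percent inhibition, limit read from the data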
697 NFkB inh: inhibitors of PMA/ionomycin-induced NF-kB reporter, 697 cells, primary screen, B-cell NF-kB inhibitor project, cell-based, luminescence, uHTS. 697 B-cell NF-kB luciferase reporter, 16 h. inhibition, % at 4 µM. 0.33% of 330,000 active. AID 435022, 2010; in the data active = inhibition above about 35%
A number is an active result; . = inactive; / = no result shown.

SMILES | UPR CHOP act | Jurkat NFkB inh | UPR XBP1 act | CHOP inh | 697 NFkB inh
CC(=O)Nc1sc2c(c1C#N)CCN(Cc1ccccc1)C2 | . | . | . | / | .
Cc1cc2nc3c(nc2cc1C)CCCC3 | . | . | . | / | .
COc1ccccc1OCCCCN1CCN(C(c2ccccc2)c2ccccc2)CC1 | . | . | . | 86 | .
CCCCN1C[C@H](C)[C@@H](CC(=O)NCc2ccccc2)C1=O | . | . | . | / | .
O=C(N/N=C/c1cccnc1)c1cc2c(ccc3ccccc32)o1 | . | . | . | 91 | .
Cc1ccccc1-c1noc(-c2cccs2)n1 | . | . | . | 90 | .
N#C/C(C(N)=O)=c1/ccc2c(c1)N1C3=C(CCCC3)CC3CCCCC31N=2 (centres undefined) | . | . | . | 82.4 | .
CCCCc1nc2sc3c(SCC(=O)NCc4ccco4)ncnc3c2c2c1CCC2 | . | . | . | 86.1 | .
O=C(O)COc1ccccc1/C=N/NC(=O)CSc1nnc(SCc2ccccc2)s1 | . | . | . | . | .
Cc1cc(C)cc(NS(=O)(=O)c2ccc3c(c2)C(C)(C)C(=O)N3C)c1 | . | . | . | / | .
CC(=O)Nc1cccc(NC(=O)CSc2nc(=O)n(CCCN3CCOCC3)c3c2CCC3)c1 | . | . | . | / | .
O=C(NCc1ccccc1F)c1ccc2c(c1)OCCO2 | . | . | . | / | .
Cc1cc(N2CCN(c3ccccc3)CC2)nc(NCc2ccccc2)n1 | . | . | . | 88 | .
Cc1cc(C)c(COc2ccc(/C=N/n3c(C)n[nH]c3=S)cc2)c(C)c1 | . | . | . | . | .
COC(=O)c1cc2sccc2n1CC(=O)Nc1cccc(SC)c1 | . | . | . | 85.2 | .
COc1ccc(NCc2ccsc2)cc1 | . | . | . | / | .
O=C(c1cc(NC(=O)C23CC4CC(CC(C4)C2)C3)cc(NC(=O)C23CC4CC(CC(C4)C2)C3)c1)N1CCCCC1 | . | . | . | 70.8 | .
Cc1ccc(-c2csc3ncn(CC(=O)O)c(=O)c23)cc1C | . | . | . | / | .
CC(C)Cn1c(N)c(C(=O)CSc2nnc(C3CC3)n2C2CC2)c(=O)n(C)c1=O | . | . | . | / | .
COc1ccc(-c2[nH]n(-c3ccc([N+](=O)[O-])cc3)c(=O)c2C=NCC2CCCO2)cc1 (centres undefined) | . | . | . | . | .
CCOc1ccccc1NC(=O)c1nnn(CC(=O)Nc2cc(C)cc(C)c2)c1N | . | . | . | / | .
CC(C)Oc1cccc(C(=O)Nc2ccccc2N2CCOCC2)c1 | . | . | . | 73.7 | .
COC(=O)c1ccc(Oc2cc(C)nc(NCc3ccccc3)n2)cc1 | . | . | . | . | .
N/C(=N\OC(=O)c1cccc(Cn2cc(C(F)(F)F)ccc2=O)c1)c1ccc(Cl)cc1 | . | . | . | . | .
CC[C@@]1(C(=O)OC)N[C@H](CN(C)S(=O)(=O)c2ccc(C(C)(C)C)cc2)[C@@H]2C(=O)N(C)C(=O)[C@@H]21 | . | . | . | / | .
SMILES | UPR CHOP act | Jurkat NFkB inh | UPR XBP1 act | CHOP inh | 697 NFkB inh
Cc1ccc(S(=O)(=O)NCc2ccccn2)c(C)c1C | . | . | . | / | .
Cc1cc(OC(C)C)c2c(-c3ccccc3)cc(=O)oc2c1 | . | . | . | 78.8 | .
O=C(O)c1cc(-c2ccc3c(c2)OCCO3)n[nH]1 | . | . | . | . | .
COc1ccc(Cl)c(N2CCN(CCCNC(=O)Nc3ccc(C)cc3)CC2)c1 | . | . | . | 83 | .
CC(C)Cn1c(N)c(C(=O)CSc2cc(Cl)ccc2Cl)c(=O)n(C)c1=O | . | . | . | 96 | .
Cc1ccc(NC(=O)C2CCCN(S(=O)(=O)c3cccc4cccnc34)C2)cc1 (centres undefined) | . | . | . | / | .
CC(C)C(=O)Nc1ccc(C(=O)N/N=C/c2cc(Br)cc(Br)c2O)cc1 | . | . | . | . | .
O=C(COc1ccc2c(-c3ccccc3)cc(=O)oc2c1)NCCCN1CCOCC1 | . | . | . | / | .
Fc1ccc(C2NCCn3cccc32)cc1 (centres undefined) | . | . | . | . | .
CCCc1nnc(NC(=O)c2nc(S(=O)(=O)Cc3ccc(C)cc3)ncc2Cl)s1 | . | . | . | / | .
COc1cc(NS(=O)(=O)c2ccc(NC(C)=O)cc2)nc(OC)n1 | . | . | . | . | .
O=C(COc1ccc(Cl)cc1Cl)N/N=C/CCc1ccccc1 | . | . | . | 75 | .
CCCNC(=O)COC(=O)c1ccccc1OCC(=O)Nc1ccc(Br)cc1 | . | . | . | 80 | .
CCCCOc1ccc(/C=C/C(=O)Nc2ccc([N+](=O)[O-])cc2C)cc1 | . | . | . | 79.6 | .
CCC(CO)Nc1nc(NCc2ccccc2)c2ncn(C(C)C)c2n1 (centres undefined) | / | / | / | . | /
O=C(O)c1ccccc1NS(=O)(=O)c1cccc(C(F)(F)F)c1 | . | . | . | . | .
COc1ccc(-c2cc(C(=O)Nc3c(C)nn(Cc4ccccc4)c3C)no2)cc1 | . | . | . | 75.7 | .
O=C(Nc1ccc(N2CCN(c3ccc(O)cc3)CC2)cc1)Oc1ccccc1 | . | . | . | . | .
Cc1ccc(NC(=O)C(=O)NCC2CCCN2S(=O)(=O)c2cccs2)cc1C (centres undefined) | . | . | . | / | .
O=C(Cc1ccccc1)NC(=S)Nc1cc(C(F)(F)F)ccc1Cl | . | . | . | 94.8 | .
CCOc1ncccc1C(=O)OCc1cc(=O)oc2c(C)c(C)ccc12 | / | / | / | 75.0 | /
O=c1cc2c(nn1Cc1cccc(Cl)c1)-c1ccccc1CC2 | . | . | . | 95.1 | .
CCOCCCN(C)C1CCN(C(=O)c2oc3ccccc3c2NC(=O)c2ccc(F)cc2)CC1 | . | . | . | / | .
N#Cc1cc(-c2ccccc2)nc(Oc2ccc(Cl)cc2)n1 | . | . | . | 71.2 | .
Cc1cc(Cl)c(OCCCSc2nc(C)cc(=O)[nH]2)c(Br)c1 | . | . | . | 86 | .
O=C(Nc1ccc(NC(=O)c2ccccc2O)cc1)Nc1ccc(F)cc1F | . | . | . | 71.3 | .
O=C(CNC(=O)c1ccc(Cl)cc1)NCc1ccccn1 | . | . | . | / | .
Cc1nc2ccccc2c2nc(N)nn12 | . | . | . | . | .
Cc1[nH]n(-c2ccc(Br)cc2)c(=O)c1C=Nc1ccc(S(=O)(=O)Nc2nccs2)cc1 | . | . | . | 91 | .
